Bioassay records from PubChem BioAssay.
VIM-2 inhibitor – VIM-2 metallo-beta-lactamase inhibitors, primary screen, biochemical, epi-absorbance readout, Pseudomonas aeruginosa enzyme | purified VIM-2, nitrocefin hydrolysis, epi-absorbance fluorescence | inhibition, % at 5.6 µM | actives 0.89% (n = 290,000) | AID 1527, 2009;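 active = inhibition above the mean of all tested compounds plus 3 SD, cutoff set per screening run, cut at about 7.5% in these data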;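 also: red hydrolysis product quenches plate fluorescence so inhibitors raise well fluorescence; 0% = enzyme with DMSO and 100% = DMSO without enzyme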
IMP-1 inhibitor – IMP-1 metallo-beta-lactamase inhibitors, primary screen, biochemical, epi-absorbance readout, Pseudomonas aeruginosa enzyme; metallo-beta-lactamase IMP-1 (Pseudomonas aeruginosa); purified IMP-1, nitrocefin hydrolysis, epi-absorbance fluorescence; inhibition, % at 5.6 µM; actives 0.45% (n = 290,000);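 active = inhibition above the mean plus 3 SD of all compounds in the same screening run, cut at about 4.5% in these data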;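 also: 0% = IMP-1 with DMSO and 100% = DMSO wells lacking enzyme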
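assay system = purified recombinant IMP-1 metallo-beta-lactamase enzyme | schedule = 15 min preincubation plus 25 min reaction at 25 °C | signal = Epi-absorbance fluorescence, 480 nm excitation, 530 nm emission | read-out basis = percent inhibition from optical density relative to buffer-blank wells | controls = IMP-1 with DMSO as 0%, enzyme-free DMSO as 100%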
PKA-R1A act – activators of PKA-R1A holoenzyme, primary screen, biochemical, fluorescence polarization, Cy5-IP20, bovine R1A, mouse PKAc; cAMP-dependent protein kinase type I-alpha regulatory subunit (Bos taurus) + …; AID 504707, 2011; actives 0.083% (n = 340,000); PKA-R1A dissociation; scaled: DMSO 0%, 113 µM cGMP 100%; activation, % at 11.4 µM;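 active = percent activation above the mean of all tested compounds plus 3 SD, cut at about 19% in these data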;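 also: higher means more PKAc released from R1A so a rise in polarization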
MsrA act – bovine MsrA enzyme activators, primary screen, biochemical, absorbance, HTS | actives 0.3% (n = 360,000) | purified bovine MsrA, absorbance read-out | activation, % at 10.6 µM; in the data active = activation above about 7.5%;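 also: 0% = vehicle and 100% = reference activator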
MsrA inh – bovine MsrA enzyme inhibitors, primary screen, biochemical, absorbance, HTS; Methionine sulfoxide reductase A (Bos taurus); purified bovine MsrA, absorbance read-out; inhibition, % at 15.5 µM; actives 0.75% (n = 360,000); in the data active = inhibition above about 4.5%;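 also: 0% = vehicle wells with enzyme and 100% = reference inhibitor wells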
PKA-R2B act – activators of PKA-R2B holoenzyme, primary screen, biochemical, fluorescence polarization, Cy5-IP20, human; AID 504700, 2011; cAMP-dependent protein kinase catalytic subunit beta (Homo sapiens) + cAMP-dependent …; activation, % at 11.4 µM; PKA-R2B holoenzyme dissociation; R2B truncated from residue 108, S112A mutant; 0% DMSO only, 100% 113 µM cGMP; actives 0.079% (n = 340,000);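 active = activation above a cutoff set at the mean over all compounds plus 3 SD, cut at about 18% in these data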;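 also: higher means more holoenzyme dissociation and a rise in polarization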
R2B FP artifact – fluorescence polarization artefacts, biochemical, artefact control for PKA-R2B activator project; FP artifact counterscreen; actives 6% (n = 270); activation, % at 11.4 µM; shares compounds with PKA-R2B act; in the data active = activation above about 20%;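 also: Cy5 labelled IP20 peptide probe with compound but no PKA protein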
PKA-R2B confirm – activators of PKA-R2B holoenzyme, confirmation, biochemical, fluorescence polarization, human; PKA-R2B complex, activation; actives 9% (n = 270); AID 504797, 2011; activation, % at 11.4 µM; shares compounds with PKA-R2B act; in the data active = activation above about 19%
R1A FP artifact – FP signal interference without PKA proteins, confirmation, artefact control for PKA-R1A activator project, biochemical, fluorescence polarization, triplicate; activation, % at 11.4 µM; actives 7% (n = 280); Cy5-IP20 peptide alone, fluorescence polarization artifact counterscreen; shares compounds with PKA-R1A act;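 active = mean activation over triplicate runs exceeds the adjusted cutoff derived for the parent primary screen, cut at about 19% in these data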;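 also: no PKA protein present so any polarization rise reflects compound interference; 0% = tracer peptide mix alone and 100% = mix with added PKA catalytic subunit; higher means stronger polarization artifact and likely false positive in parent screen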
PKA-R1A act conf – activators of PKA-R1A holoenzyme, confirmation, biochemical, fluorescence polarization, Cy5-IP20, triplicate; shares compounds with PKA-R1A act; AID 504800, 2011; PKA-R1A holoenzyme dissociation; actives 9% (n = 280); activation, % at 11.4 µM;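 active = mean activation over replicate wells exceeds the adjusted hit threshold taken from the earlier primary screen, cut at about 20% in these data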;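 also: 0% = holoenzyme mix with DMSO only and 100% = cGMP-activated control wells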
Target sequence (P00514 whole entry, looked up): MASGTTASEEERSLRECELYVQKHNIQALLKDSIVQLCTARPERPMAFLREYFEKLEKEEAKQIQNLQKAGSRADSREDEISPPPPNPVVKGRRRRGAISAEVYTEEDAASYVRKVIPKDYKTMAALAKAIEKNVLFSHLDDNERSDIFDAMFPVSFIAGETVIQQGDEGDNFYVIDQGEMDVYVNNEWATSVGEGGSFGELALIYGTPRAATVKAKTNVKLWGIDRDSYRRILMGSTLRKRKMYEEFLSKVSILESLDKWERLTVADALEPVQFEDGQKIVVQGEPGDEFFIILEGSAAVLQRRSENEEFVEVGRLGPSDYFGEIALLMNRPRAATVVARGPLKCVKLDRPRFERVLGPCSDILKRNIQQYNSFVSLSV
* hit, by the source's call; . = no result given; ! = not active in a repeat. In the library only some 2.1% were active in any assay of this set; here they are far more common.

SMILES	VIM-2 inhibitor	IMP-1 inhibitor	PKA-R1A act	MsrA act	MsrA inh	PKA-R2B act	R2B FP artifact	PKA-R2B confirm	R1A FP artifact	PKA-R1A act conf
COc1cc(-c2nnc(-c3cccs3)o2)cc(OC)c1OC	-1	-2	-6	-1	1	3	.	.	.	.
O=c1nc(/C=C/c2ccc(O)c(O)c2)oc2ccccc12	-1	-1	-1	-5	.	1	.	.	.	.
COc1ccc(NC(=S)NNc2ccc(S(=O)(=O)Nc3ccccc3C(=O)O)cc2[N+](=O)[O-])cc1	-2	-2	64*	-5	4	83*	50*	46*	50*	52*
CC(C(=O)O)c1ccc(-c2ccccc2)c(F)c1 (stereo unspecified)	-1	-2	-8	-8	-1	21*!	0	5	.	.
COc1ccc(NC2=CC(=O)CC(C)(C)C2)cc1	-2	-3	-1	-2	3	-7	.	.	.	.
O=C(N[C@H](Cc1ccccc1)C(=O)NCCN1CCOCC1)[C@H]1O[C@@H](n2ccc(=O)[nH]c2=O)[C@H](O)[C@@H]1O	.	.	.	.	0	.	.	.	.	.
O=S(=O)(NC1CCCC1)c1ccc(S(=O)(=O)N(Cc2cccs2)CC2CCCO2)cc1 (stereo unspecified)	-3	-2	5	-13	1	20*	0	1	.	.
CN(CC(=O)Nc1ccc(F)cc1)C(=O)C1CCCC1	.	.	-3	-5	2	-2	.	.	.	.
Nc1ccc(Cl)c(-c2nc3ncccc3o2)c1	1	0	-1	-1	0	-3	.	.	.	.
Cc1ccc(C(=O)NCC(=O)Nc2ncccc2C)s1	.	.	-9	-13	-1	-1	.	.	.	.
CCOc1ccccc1NC(=O)C(OC(=O)c1ccc(CC)cc1)c1ccccc1 (stereo unspecified)	-3	-2	1	0	3	19*	1	1	.	.
CCCC(=O)Nc1ncnc2c1ncn2[C@@H]1O[C@@H]2COP(=O)(O)O[C@H]2[C@H]1OC(=O)CCC	1	-2	41*	-1	0	33*	-1	34*	-1	37*
Cn1nnnc1SCCNC(=O)C1CCC(=O)N(CCc2cccc(F)c2)C1 (stereo unspecified)	-3	-4	-11	-2	0	-6	.	.	.	.
CC(C)NC(=O)C1(C)CCN1Cc1cccc(Cl)c1 (stereo unspecified)	.	.	.	0	-1	.	.	.	.	.
Nc1nc(=S)c2ncn([C@@H]3O[C@H](CO)[C@@H](O)[C@H]3O)c2[nH]1	.	.	-9	-1	4	10	.	.	.	.
CCCc1cc(=O)n2[nH]c(NCc3c(F)cccc3Cl)nc2n1	-3	-3	33*	-14	1	32*	27*	20*	27*	28*
O=C(CSc1nc2nc3c(cc2c(=O)n1-c1ccccc1)CCCC3)Nc1cccc2ccccc12	-2	-5	0	2	1	19*	2	3	.	.
O=C(NCc1nc2ccccc2[nH]1)C1=C[C@H](c2ccc(Br)cc2)C[C@H](OCc2ccc(CO)cc2)O1	-4	-3	35*	0	0	26*	27*	22*	27*	27*
Cc1cc(=O)n2[nH]c(NCc3ccccc3F)nc2n1	-1	-2	30*	-4	0	36*	34*	31*	34*	35*
COc1cccc(CN(C)C(=O)CCNC(=O)c2ccco2)c1	.	.	-2	-2	2	1	.	.	.	.
CC1CCCC(NC(=O)c2ccncc2)C1C (stereo unspecified)	-3	-4	-9	-3	-2	-1	.	.	.	.
Nc1ncnc2c1nc(Sc1ccc(Cl)cc1)n2[C@@H]1O[C@@H]2COP(=O)(O)O[C@H]2[C@H]1O	.	.	107*	-1	1	106*	4	101*	4	106*
O=C(C[C@@H]1C[C@H]2c3cc(NC(=O)C4CCC4)ccc3O[C@H]2[C@@H](CO)O1)NCc1ccc(-c2ccccc2)cc1	.	.	-5	-2	-1	7	.	.	.	.
COc1ccc(/C=C2\SC(=O)N(CC(=O)Nc3ccc(O)cc3)C2=O)cc1OC	-1	0	23*	-2	3	17	.	.	18	23*
COc1cc(NC(=O)CN(C)CCOc2ccccc2)c(C)cc1[N+](=O)[O-]	-2	-2	4	-3	3	8	.	.	.	.
SMILES	VIM-2 inhibitor	IMP-1 inhibitor	PKA-R1A act	MsrA act	MsrA inh	PKA-R2B act	R2B FP artifact	PKA-R2B confirm	R1A FP artifact	PKA-R1A act conf
CC1(C)CC(NC(=O)c2ccc(F)cc2)CC(C)(C)N1	.	.	-6	-3	0	-3	.	.	.	.
CCCCCCCCN1C(=O)[C@H](CC(=O)N2CCSCC2)C[C@@]2(C(=O)OC)CC(C)(C)CC=C12	.	.	.	.	0	.	.	.	.	.
COC(=O)c1c[nH]n2c(=O)cc(CCl)nc12	0	-1	6	-7	2	20*	0	1	.	.
CC1=C/C(=C(\c2cc(C)c(O)c(Br)c2)c2ccccc2S(=O)(=O)O)C=C(Br)C1=O	-4	-13	34*	-3	1	40*	59*	55*	59*	55*
Cc1cccc(NS(=O)(=O)c2ccc(Oc3ccccc3)cc2)n1	0	-1	20*	0	1	-5	.	.	3	3
Cc1cc(C(=O)Nc2ccon2)ccc1[N+](=O)[O-]	.	.	.	-2	-1	.	.	.	.	.
Cc1ccccc1COc1ccc(-c2nnn(CC(=O)O)n2)cc1	0	-2	6	0	0	1	.	.	.	.
CCOc1ccc(OCc2cccc(C(=O)O)c2)cc1	.	.	-11	-2	-2	20*	3	2	.	.
